Data reported in ChEMBL document CHEMBL4334465, “SAR Studies on Aromatic Acylhydrazone-Based Inhibitors of Fungal Sphingolipid Synthesis as Next-Generation Antifungal Agents” (J Med Chem, 2019).
Values after ≈ are worked out from the molar mass of the structure shown.

Legend:
[1] = Selectivity index, ratio of LD50 for human A549 cells to MIC80 for Cryptococcus neoformans H99; assay type: toxicity; conditions: read-out: Selectivity Index
Procedure, shortened: (§1)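 SI = LD₅₀/MIC₈₀. Cytotoxicity: A549 or HepG2 cells (DMEM, 10% FBS, passage 7, 10⁵ cells/well) adhered 14 h, then exposed to 0.03–128 μg/mL for 24 or 48 h at 37°C, 5% CO₂; MTT 4 h, formazan dissolved in DMSO, read at 570 nm. MIC₈₀ against C. neoformans from broth microdilution in HEPES-buffered YNB, pH 7.0.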

[2] = Selectivity index, ratio of LD50 for human HepG2 cells to MIC80 for Cryptococcus neoformans H99; assay type: toxicity; conditions: read-out: Selectivity Index; procedure, shortened: as §1
HepG2 = test: Cytotoxicity against human HepG2 cells after 24 to 48 hrs by MTT assay; assay type: functional; conditions: read-out: LD50 (the source's name)
Procedure, shortened: (§2)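 A549 and HepG2 kept in DMEM with 10% FBS and 1% pen-strep. At passage 7, seeded at 10⁵ cells/well and allowed to adhere 14 h. Compound added at 0.03–128 μg/mL, untreated wells as controls. Incubation 37°C, 5% CO₂ for 24 or 48 h. MTT (5 mg/mL in PBS) added for 4 h, formazan dissolved in DMSO, OD570.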

Candida albicans [3] = test: Antifungal activity against Candida albicans assessed as FICI in presence of itraconazole; assay type: functional
Procedure, shortened: (§3)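 Checkerboard combination scored by fractional inhibitory concentration index. Acylhydrazone serially diluted 16 to 0.015 μg/mL (11 dilutions). Partner drug in seven dilutions: fluconazole 12 to 0.19 μg/mL, amphotericin B 5 to 0.078 μg/mL, caspofungin, itraconazole or voriconazole 8 to 0.007 μg/mL.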

Cryptococcus neoformans [4] = test: Fungicidal activity against Cryptococcus neoformans H99 measured after 24 hrs by time-kill assay; assay type: functional, var grubii H99
Procedure, shortened: (§4)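 Overnight C. neoformans washed in PBS and resuspended in HEPES-buffered YNB, pH 7.4. 2 × 10⁴ cells exposed to a range of drug concentrations in 10 mL with 0.5% DMSO final, at 37°C, 5% CO₂, shaking at 200 rpm. Aliquots sampled over 96 h, diluted and plated on YPD; CFU counted after 48 h at 30°C.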

Candida parapsilosis [5] = test: Antifungal activity against Candida parapsilosis assessed as FICI in presence of voriconazole; assay type: functional; procedure, shortened: as §3
Pichia kudriavzevii [6] = test: Antifungal activity against Candida krusei 6258 assessed as FICI in presence of itraconazole; assay type: functional; procedure, shortened: as §3
Aspergillus fumigatus [7] = test: Antifungal activity against Aspergillus fumigatus measured after 24 to 72 hrs; assay type: functional
Procedure, shortened: (§5)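 Modified CLSI broth microdilution with inoculum per M27A3. Compounds were serially diluted 32 to 0.03 μg/mL. Media: C. neoformans in HEPES-buffered YNB without amino acids (pH 7.0, 2% glucose); Candida strains in YNB without ammonium sulfate or amino acids plus 1% asparagine (pH 7.0, 2% glucose); A. fumigatus in RPMI (pH 7.0, 2% glucose).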

Cryptococcus neoformans [8] = test: Antifungal activity against Cryptococcus neoformans H99 assessed as FICI in presence of amphotericin B; assay type: functional, var grubii H99; procedure, shortened: as §3
[Candida] auris [9] = Antifungal activity against Candida auris measured after 24 to 72 hrs; assay type: functional; conditions: Candidozyma auris; procedure, shortened: as §5
Pichia kudriavzevii [10] = test: Antifungal activity against Candida krusei 6258 assessed as FICI in presence of caspofungin; assay type: functional; procedure, shortened: as §3
Pichia kudriavzevii [11] = test: Antifungal activity against Candida krusei 6258 assessed as FICI in presence of voriconazole; assay type: functional; procedure, shortened: as §3
[Candida] auris [12] = Antifungal activity against Candida auris assessed as FICI in presence of caspofungin; assay type: functional, Candidozyma auris; procedure, shortened: as §3
Aspergillus fumigatus [13] = test: Antifungal activity against Aspergillus fumigatus assessed as FICI in presence of itraconazole; assay type: functional; procedure, shortened: as §3
Candida parapsilosis [14] = test: Antifungal activity against Candida parapsilosis assessed as FICI in presence of itraconazole; assay type: functional; procedure, shortened: as §3
A549 = test: Cytotoxicity against human A549 cells after 24 to 48 hrs by MTT assay; assay type: functional; conditions: read-out: LD50 (the source's name); procedure, shortened: as §2
Candida albicans [15] = test: Antifungal activity against Candida albicans assessed as FICI in presence of voriconazole; assay type: functional; procedure, shortened: as §3
Cryptococcus neoformans [16] = test: Antifungal activity against Cryptococcus neoformans H99 assessed as FICI in presence of itraconazole; assay type: functional, var grubii H99; procedure, shortened: as §3
Cryptococcus neoformans [17] = test: Fungicidal activity against Cryptococcus neoformans H99 measured up to 96 hrs by time-kill assay; assay type: functional, organism-based; conditions: var grubii H99; procedure, shortened: as §4
Pichia kudriavzevii [18] = test: Antifungal activity against fluconazole-resistant Candida krusei assessed as FICI in presence of itraconazole; assay type: functional
Procedure, shortened: (§6)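 Checkerboard in 96-well plate. Test compound diluted 16 to 0.015 μg/mL (11 dilutions) against the partner drug in seven dilutions: fluconazole 12 to 0.19 μg/mL, caspofungin, itraconazole or voriconazole 8 to 0.007 μg/mL. Fractional inhibitory concentration index (FICI) calculated from the combinations.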

[Candida] auris [19] = Antifungal activity against Candida auris assessed as FICI in presence of voriconazole; assay type: functional, Candidozyma auris; procedure, shortened: as §3
Cryptococcus neoformans [20] = test: Antifungal activity against Cryptococcus neoformans H99 assessed as FICI in presence of voriconazole; assay type: functional, var grubii H99; procedure, shortened: as §3
Candida parapsilosis [21] = test: Antifungal activity against Candida parapsilosis assessed as FICI in presence of fluconazole; assay type: functional; procedure, shortened: as §3
[Candida] auris [22] = Antifungal activity against Candida auris assessed as FICI in presence of fluconazole; assay type: functional, Candidozyma auris; procedure, shortened: as §3
Candida parapsilosis [23] = test: Antifungal activity against Candida parapsilosis assessed as FICI in presence of caspofungin; assay type: functional; procedure, shortened: as §3
Pichia kudriavzevii [24] = test: Antifungal activity against Candida krusei measured after 24 to 72 hrs; assay type: functional
Procedure, shortened: (§7)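 MIC by modified CLSI broth microdilution. Candida strains grown in YNB without ammonium sulfate or amino acids with 1% asparagine, pH 7.0, 2% glucose. Inoculum per CLSI M27A3. Compound serially diluted 32 to 0.03 μg/mL. Incubation 37°C, 5% CO₂, 24–72 h, then OD450. MIC80 taken as the lowest concentration giving 80% growth inhibition versus untreated control.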

Pichia kudriavzevii [25] = test: Antifungal activity against multi-drug resistant Candida krusei measured after 24 to 72 hrs; assay type: functional; procedure, shortened: as §7
Pichia kudriavzevii [26] = test: Antifungal activity against fluconazole-resistant Candida krusei assessed as FICI in presence of voriconazole; assay type: functional; procedure, shortened: as §6
Candida albicans [27] = test: Antifungal activity against Candida albicans assessed as FICI in presence of caspofungin; assay type: functional; procedure, shortened: as §3
Aspergillus fumigatus [28] = test: Antifungal activity against Aspergillus fumigatus assessed as FICI in presence of fluconazole; assay type: functional; procedure, shortened: as §3
Candida parapsilosis [29] = test: Antifungal activity against Candida parapsilosis measured after 24 to 72 hrs; assay type: functional; conditions: Lodderomyces parapsilosis; procedure, shortened: as §5
Aspergillus fumigatus [30] = test: Antifungal activity against Aspergillus fumigatus assessed as FICI in presence of voriconazole; assay type: functional; procedure, shortened: as §3
Pichia kudriavzevii [31] = test: Antifungal activity against Candida krusei 6258 assessed as FICI in presence of fluconazole; assay type: functional; procedure, shortened: as §3
Cryptococcus neoformans [32] = test: Fungicidal activity against Cryptococcus neoformans H99 measured after 12 hrs by time-kill assay; assay type: functional, var grubii H99; procedure, shortened: as §4
Cryptococcus neoformans [33] = test: Antifungal activity against Cryptococcus neoformans H99 assessed as FICI in presence of fluconazole; assay type: functional, var grubii H99; procedure, shortened: as §3
[Candida] auris [34] = Antifungal activity against Candida auris assessed as FICI in presence of itraconazole; assay type: functional, Candidozyma auris; procedure, shortened: as §3
Candida albicans [35] = test: Antifungal activity against Candida albicans assessed as FICI in presence of fluconazole; assay type: functional; procedure, shortened: as §3
Candida albicans [36] = test: Antifungal activity against Candida albicans measured after 24 to 72 hrs; assay type: functional; procedure, shortened: as §5
Cryptococcus neoformans [37] = test: Antifungal activity against Cryptococcus neoformans H99 measured after 24 to 72 hrs; assay type: functional; conditions: var grubii H99; procedure, shortened: as §5
Pichia kudriavzevii [38] = test: Antifungal activity against fluconazole-resistant Candida krusei assessed as FICI in presence of caspofungin; assay type: functional; procedure, shortened: as §6

Compound	selectivity ratio [1]	selectivity ratio [2]	CC50 (HepG2)	fractional inhibitory concentration index (FICI) (Candida albicans [3])	MFC100 (Cryptococcus neoformans [4])	fractional inhibitory concentration index (FICI) (Candida parapsilosis [5])	fractional inhibitory concentration index (FICI) (Pichia kudriavzevii [6])	MIC80 (Aspergillus fumigatus [7])	fractional inhibitory concentration index (FICI) (Cryptococcus neoformans [8])	MIC80 ([Candida] auris [9])	fractional inhibitory concentration index (FICI) (Pichia kudriavzevii [10])	fractional inhibitory concentration index (FICI) (Pichia kudriavzevii [11])	fractional inhibitory concentration index (FICI) ([Candida] auris [12])	fractional inhibitory concentration index (FICI) (Aspergillus fumigatus [13])	fractional inhibitory concentration index (FICI) (Candida parapsilosis [14])	CC50 (A549)	fractional inhibitory concentration index (FICI) (Candida albicans [15])	fractional inhibitory concentration index (FICI) (Cryptococcus neoformans [16])	Activity (Cryptococcus neoformans [17])	fractional inhibitory concentration index (FICI) (Pichia kudriavzevii [18])	other results
O=C(N/N=C/c1ccc(Br)cc1O)c1cc(Br)cc(Br)c1O	533	533	32 µg/mL (≈ 64.9 µM)	0.188	0.12 µg/mL (≈ 0.243 µM)	0.135	0.183	4 µg/mL (≈ 8.11 µM)	0.261	0.5 µg/mL (≈ 1.01 µM)	2.002	0.129	2	1.016	0.508	32 µg/mL (≈ 64.9 µM)	0.375	0.247	Dose-dependent effect	0.023	fractional inhibitory concentration index (FICI) ([Candida] auris [19]): 0.252; fractional inhibitory concentration index (FICI) (Cryptococcus neoformans [20]): 0.24; fractional inhibitory concentration index (FICI) (Candida parapsilosis [21]): 1.015; fractional inhibitory concentration index (FICI) ([Candida] auris [22]): 0.531; fractional inhibitory concentration index (FICI) (Candida parapsilosis [23]): 2; MIC80 (Pichia kudriavzevii [24]): 0.25 µg/mL (≈ 0.507 µM); MIC80 (Pichia kudriavzevii [25]): 0.25 µg/mL (≈ 0.507 µM); fractional inhibitory concentration index (FICI) (Pichia kudriavzevii [26]): 0.018; fractional inhibitory concentration index (FICI) (Candida albicans [27]): 0.508; fractional inhibitory concentration index (FICI) (Aspergillus fumigatus [28]): 2; MIC80 (Candida parapsilosis [29]): 2 µg/mL (≈ 4.06 µM); fractional inhibitory concentration index (FICI) (Aspergillus fumigatus [30]): 0.188; fractional inhibitory concentration index (FICI) (Pichia kudriavzevii [31]): 0.501; MFC100 (Cryptococcus neoformans [32]): 0.12 µg/mL (≈ 0.243 µM); fractional inhibitory concentration index (FICI) (Cryptococcus neoformans [33]): 0.24; fractional inhibitory concentration index (FICI) ([Candida] auris [34]): 0.18; fractional inhibitory concentration index (FICI) (Candida albicans [35]): 2; MIC80 (Candida albicans [36]): 2 µg/mL (≈ 4.06 µM); MIC80 (Cryptococcus neoformans [37]): 0.06 µg/mL (≈ 0.122 µM)
O=C(N/N=C/c1cc(Br)cc(Br)c1O)c1ccc(Br)c(Br)c1	1070	1070	64 µg/mL (≈ 115 µM)	0.37	0.12 µg/mL (≈ 0.216 µM)	1.03	0.153	> 16 µg/mL	0.247	16 µg/mL (≈ 28.8 µM)	0.125	0.254	0.501	0.281	2.007	64 µg/mL (≈ 115 µM)	0.271	0.247	Dose-dependent effect	0.528	fractional inhibitory concentration index (FICI) (Pichia kudriavzevii [38]): 0.121; fractional inhibitory concentration index (FICI) ([Candida] auris [19]): 1.001; fractional inhibitory concentration index (FICI) (Cryptococcus neoformans [20]): 0.247; fractional inhibitory concentration index (FICI) (Candida parapsilosis [21]): 2.015; fractional inhibitory concentration index (FICI) ([Candida] auris [22]): 1.001; fractional inhibitory concentration index (FICI) (Candida parapsilosis [23]): 1.001; MIC80 (Pichia kudriavzevii [24]): > 16 µg/mL; MIC80 (Pichia kudriavzevii [25]): 4 µg/mL (≈ 7.2 µM); fractional inhibitory concentration index (FICI) (Pichia kudriavzevii [26]): 0.31; fractional inhibitory concentration index (FICI) (Candida albicans [27]): 0.5; fractional inhibitory concentration index (FICI) (Aspergillus fumigatus [28]): 2; MIC80 (Candida parapsilosis [29]): 16 µg/mL (≈ 28.8 µM); fractional inhibitory concentration index (FICI) (Aspergillus fumigatus [30]): 1.031; fractional inhibitory concentration index (FICI) (Pichia kudriavzevii [31]): 1; fractional inhibitory concentration index (FICI) (Cryptococcus neoformans [33]): 0.237; fractional inhibitory concentration index (FICI) ([Candida] auris [34]): 1.12; fractional inhibitory concentration index (FICI) (Candida albicans [35]): 0.563; MIC80 (Candida albicans [36]): > 16 µg/mL; MIC80 (Cryptococcus neoformans [37]): 0.06 µg/mL (≈ 0.108 µM)
